ChEMBL document CHEMBL1817592, “Triazoles as γ-secretase modulators” (Bioorg Med Chem Lett, 2011)

Columns and labels:
Assay type in all cases: ADME, organism-based
[1] = Volume of distribution at steady state in Sprague-Dawley rat at 1 mg/kg, iv and 2 mg/kg, po; settings: in vivo, read-out: Vdss
How it was run: (§1)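 SD rat pharmacokinetics: 1 mg/kg iv and 2 mg/kg po. Plasma clearance and Vd were determined. Half-life came from the iv arm.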

[2] = Oral bioavailability in Sprague-Dawley rat at 2 mg/kg; settings: in vivo; how it was run: as §1
[3] = Drug level in Sprague-Dawley rat brain at 60 mg/kg, po after 6 hrs; set-up: dose 60 mg/kg, route oral; settings: read-out: Drug uptake
How it was run: (§2)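 Single 60 mg/kg oral dose in SD rats. Plasma and brain drug exposure and central Aβ42 were assessed 6 h post-dose.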

[4] = Half life in Sprague-Dawley rat at 1 mg/kg, iv; set-up: dose 1 mg/kg, route intravenous; settings: in vivo; how it was run: as §1
[5] = Plasma concentration in Sprague-Dawley rat at 60 mg/kg, po after 6 hrs; set-up: dose 60 mg/kg, route oral; how it was run: as §2
[6] = tested on: Rattus norvegicus; experiment: Dose normalized AUC (0 to 24 hrs) in Sprague-Dawley rat at 2 mg/kg, po; set-up: dose 2 mg/kg, route oral; settings: in vivo
How it was run: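 Sprague–Dawley rats dosed orally at 2 mg/kg, alongside a separate 1 mg/kg iv arm. Plasma exposure was followed over 0–24 h after the oral dose. AUC was normalized to dose and expressed as μM h kg/mg.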

[7] = Plasma clearance in Sprague-Dawley rat at 1 mg/kg, iv and 2 mg/kg, po; how it was run: as §1
[8] = Drug level in Sprague-Dawley rat brain at 100 mg/kg, po after 6 hrs; set-up: dose 100 mg/kg, route oral; settings: read-out: Drug uptake
How it was run: (§3)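 SD rats given a single 100 mg/kg oral dose, n=5. Plasma and whole brain were taken 6 h later. Drug concentrations were measured in both, the brain-to-plasma ratio was derived from them, and whole-brain Aβ42 was reported as percent change.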

[9] = Plasma concentration in Sprague-Dawley rat at 100 mg/kg, po after 6 hrs; set-up: dose 100 mg/kg, route oral; how it was run: as §3
[10] = Ratio of drug level in brain to plasma in Sprague-Dawley rat at 100 mg/kg, po after 6 hrs; set-up: dose 100 mg/kg, route oral; settings: read-out: BPR; how it was run: as §3

SMILES	Vd [1] [L/kg]	bioavailability [2] [%]	concentration at 6 h [3] [µM]	half-life [4] [h]	concentration at 6 h [5] [µM]	AUC/dose [6] [µM·kg·h/mg]	clearance [7] [mL/min/kg]	concentration at 6 h [8] [µM]	concentration at 6 h [9] [µM]	Kp at 6 h [10]
COc1cc(-c2cn(Cc3ccc(-c4nc5ccccc5o4)cc3)nn2)ccc1-n1cnc(C)c1	2.8	49	9.4	5.4	40	2.6	13.7	–	–	–
COc1cc(-c2cn(Cc3ccc(C(C)(C)C)cc3)nn2)ccc1-n1cnc(C)c1	7.1	41	–	7.7	–	1.4	24	56	47	1.2
